Drawing on ChEMBL document CHEMBL6120993, “Cardenolides in Asclepias syriaca Seeds: Exploring the Legacy of Tadeus Reichstein” (J Nat Prod, 2025), this text covers IC50 for eight compounds.

Assay [1] is described as follows: Inhibition of porcine sodium/potassium-ATPase incubated for 20 mins by Spectrophotometric analysis. Further details: species or system Sus scrofa domesticus. An outline of the steps:
(§1)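 Enzyme was porcine cerebral cortex Na+/K+-ATPase or dissected Oncopeltus fasciatus neural tissue. Six-point 1/10 series (5 × 10⁻³ to 5 × 10⁻⁸ M, in 20% DMSO/H2O) was diluted 1:5 into Tris-buffered ATP, NaCl, KCl, MgCl2 and enzyme, then held 20 min at 37 °C with shaking. SDS stop; Taussky–Shorr phosphate read at 700 nm. KCl-free background contained 10 mM ouabain. Technical triplicates; ouabain reference; 4-parameter logistic mixed model gave IC50.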

Assay [2] can be described thus: Inhibition of seed bug sodium/potassium-ATPase incubated for 20 mins by Spectrophotometric analysis. Also on record: species or system Oncopeltus fasciatus. An outline of the steps: as §1

pIC50: −log10 of the molar value.

As a reminder, the pIC50 is the IC50 on a negative log10 scale, so that one unit is a factor of ten. Regarding `C[C@@H]1C[C@@H](O[C@@H]2O[C@H](CO)[C@@H](O)[C@H](O)[C@H]2O)[C@]2(O)O[C@@H]3C[C@@]4(C)[C@@H](C[C@@H]5O[C@]56[C@@H]4[C@H](O)[C@H](O)[C@]4(C)[C@@H](C5=CC(=O)OC5)CC[C@@]46O)C[C@H]3O[C@@H]2O1`, the pIC50 in assay [1] was 5.66; in assay [2], 2.71.

As to `C[C@H]1O[C@@H](O[C@H]2CC[C@@]3(C)[C@@H](CC[C@@H]4[C@@H]3C[C@@H](O)[C@]3(C)[C@@H](C5=CC(=O)OC5)CC[C@]43O)C2)[C@H](O)[C@H](O)[C@@H]1O[C@@H]1O[C@H](CO)[C@@H](O)[C@H](O)[C@H]1O`, the figures for the pIC50 in assay [1] and in assay [2] were 5.96 and 3.66, respectively.

Consider `C[C@H]1O[C@@H](O[C@H]2CC[C@@]3(C)[C@H](C2)C[C@@H]2O[C@]24[C@@H]3CC[C@]2(C)[C@@H](C3=CC(=O)OC3)CC[C@]42O)[C@H](O)[C@H](O)[C@@H]1O[C@@H]1O[C@H](CO)[C@@H](O)[C@H](O)[C@H]1O`, for which the values for the pIC50 in assay [1] and in assay [2] were 5.96 and 3.08, respectively.

For the compound `C[C@H]1O[C@@H](O[C@H]2CC[C@@]3(C)[C@H](C2)C[C@@H]2O[C@]24[C@@H]3C[C@@H](O)[C@]2(C)[C@@H](C3=CC(=O)OC3)CC[C@@]24O)[C@H](O)[C@H](O)[C@@H]1O[C@@H]1O[C@H](CO)[C@@H](O)[C@H](O)[C@H]1O`, the pIC50 in assay [1] was 5.85; in assay [2] it was 2.98.

In the case of `C[C@@H]1C[C@@H](O[C@@H]2O[C@H](CO)[C@@H](O)[C@H](O)[C@H]2O)[C@]2(O)O[C@@H]3C[C@@]4(C)[C@@H](C[C@@H]5O[C@]56[C@@H]4[C@H](O)C(=O)[C@]4(C)[C@@H](C5=CC(=O)OC5)CC[C@]64O)C[C@H]3O[C@@H]2O1`, the pIC50 in assay [1] was 6.05; in assay [2], 3.19.

On to `C[C@@H]1C[C@@]2(N=CCS2)[C@]2(O)O[C@@H]3C[C@@]4(C)[C@@H](C[C@@H]5O[C@]56[C@@H]4[C@H](O)C(=O)[C@]4(C)[C@@H](C5=CC(=O)OC5)CC[C@]64O)C[C@H]3O[C@@H]2O1`, for which the pIC50 in assay [1] was 6.05; in assay [2] it was 3.66.

Turning to `C[C@H]1O[C@@H](O[C@H]2CC[C@@]3(C)[C@H](C2)C[C@@H]2O[C@]24[C@@H]3C[C@@H](O)[C@]2(C)[C@@H](C3=CC(=O)OC3)CC[C@@]24O)[C@H](O)[C@H](O)[C@@H]1O`, the pIC50 was 5.85 in assay [1] and 2.97 in assay [2].

Regarding `C[C@@H]1O[C@@H](O[C@H]2C[C@@H](O)[C@]3(CO)[C@H]4[C@H](O)C[C@]5(C)[C@@H](C6=CC(=O)OC6)CC[C@]5(O)[C@@H]4CC[C@]3(O)C2)[C@H](O)[C@H](O)[C@H]1O` [OUABAIN], the pIC50 in assay [1] was 6.15; in assay [2] it was 2.68.
